Assay outcomes from PubChem.
JMJD2C inh: inhibitors of GASC-1 histone demethylase, primary screen, biochemical, fluorescence, DELFIA europium | GST-JMJD2C(1-420) H3K9me3 demethylation | inhibition, % at 2.35 µM | hit rate 0.069% among 330,000 | AID 2099, 2009;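 active = more than half of a compound's replicate wells show inhibition beyond 50%, single wells judged on their own value; inconclusive = some, but no more than half, of replicates pass 50% inhibition; inactive = no replicate passes 50% inhibition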;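 note: signal counts dimethyl H3K9 product captured on neutravidin plate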
SUMO HTRF inh: inhibitors of in vitro SUMOylation cascade, primary screen, biochemical, HTRF, uHTS; hit rate 0.36% among 290,000; inhibition, % at 35 µM; SUMO-conjugating enzyme UBC9 (Homo sapiens), P63279; HTRF SUMOylation assay, SAE1/SAE2 + UBC9; in the data active = inhibition above about 50%, passing the limit was not always enough; inconclusive = no clear call, values can overlap the other calls
PAD4 inh: human PAD4 inhibitors, primary screen, biochemical, fluorescence polarization, 1536-well format | inhibition, % at 6.36 µM | recombinant PAD4, RCA probe fluorescence polarization | AID 485272, 2010 | hit rate 0.41% among 330,000;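 active = percent inhibition above a cutoff equal to the mean of all tested compounds plus 3 SD, cut at about 15% in these data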
TDP2 absorb: human TDP2 enzyme inhibitors, primary screen, biochemical, epi absorbance, recombinant enzyme; T5PNP hydrolysis, p-nitrophenol absorbance 415 nm; inhibition, % at 12.8 µM; hit rate 0.34% among 370,000;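 active = inhibition above the mean of all tested compounds plus 3 SD, set per campaign, cut at about 25% in these data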
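Read-out basis: percent inhibition. System: recombinant human TDP2. Buffer or medium: Mg2+-containing Tris-HCl buffer, pH 7.5. Repeats: single replicate. Timing: reaction 2 h, 37 °C. Benchmarks: high control without enzyme, low control DMSO plus TDP2. Probe or stimulus: 5 mM T5PNP. Doses: 12.8 µM only. Measured by: epi absorbance of p-nitrophenol freed from T5PNP by hydrolysis.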
Apaf-1 inh: inhibitors of human Apaf-1 apoptosome, primary screen, biochemical, DEVD-Rh110 fluorescence, uHTS; Apoptotic protease-activating factor 1 (Homo sapiens), O14727; reconstituted apoptosome caspase-3 activity; inhibition, % at 20 µM; hit rate 0.71% among 330,000; active = inhibition of at least 40% at 20 µM
Target sequence (O14727 whole entry, looked up): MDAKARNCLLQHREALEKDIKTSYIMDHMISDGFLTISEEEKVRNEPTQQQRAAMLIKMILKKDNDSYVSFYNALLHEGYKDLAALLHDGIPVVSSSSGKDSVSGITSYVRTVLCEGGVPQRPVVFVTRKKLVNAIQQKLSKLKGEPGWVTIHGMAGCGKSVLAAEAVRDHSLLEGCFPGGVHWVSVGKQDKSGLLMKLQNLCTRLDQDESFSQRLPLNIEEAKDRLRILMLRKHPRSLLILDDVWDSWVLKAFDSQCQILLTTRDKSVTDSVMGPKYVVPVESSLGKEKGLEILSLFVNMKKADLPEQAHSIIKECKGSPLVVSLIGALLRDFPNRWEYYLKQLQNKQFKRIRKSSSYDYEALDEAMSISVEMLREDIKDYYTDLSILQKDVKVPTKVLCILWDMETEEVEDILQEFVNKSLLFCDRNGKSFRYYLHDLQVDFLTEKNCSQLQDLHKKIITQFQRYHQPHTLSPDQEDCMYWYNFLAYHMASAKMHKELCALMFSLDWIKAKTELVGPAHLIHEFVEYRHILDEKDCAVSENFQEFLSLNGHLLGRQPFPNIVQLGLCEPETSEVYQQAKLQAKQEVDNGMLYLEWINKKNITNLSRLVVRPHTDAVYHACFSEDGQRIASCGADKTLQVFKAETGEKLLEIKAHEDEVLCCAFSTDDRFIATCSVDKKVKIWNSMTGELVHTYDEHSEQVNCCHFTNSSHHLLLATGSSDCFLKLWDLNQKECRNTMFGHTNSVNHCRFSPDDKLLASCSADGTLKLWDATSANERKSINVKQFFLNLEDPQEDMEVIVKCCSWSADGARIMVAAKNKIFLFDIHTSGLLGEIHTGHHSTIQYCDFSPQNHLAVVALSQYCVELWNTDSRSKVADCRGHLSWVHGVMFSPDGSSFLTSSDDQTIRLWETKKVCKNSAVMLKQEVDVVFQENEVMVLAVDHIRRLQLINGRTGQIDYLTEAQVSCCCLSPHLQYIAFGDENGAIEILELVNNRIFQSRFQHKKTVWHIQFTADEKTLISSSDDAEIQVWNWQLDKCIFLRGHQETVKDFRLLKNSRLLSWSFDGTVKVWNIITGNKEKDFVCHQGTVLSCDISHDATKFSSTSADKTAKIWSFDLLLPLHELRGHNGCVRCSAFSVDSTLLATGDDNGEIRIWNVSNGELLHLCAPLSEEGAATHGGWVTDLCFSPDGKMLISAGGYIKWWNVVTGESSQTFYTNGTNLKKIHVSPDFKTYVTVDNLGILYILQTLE
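Assay system: Apoptosome proteins | Medium: pH 7.5 Hepes buffer with CHAPS, BSA, DTT | Also added: Cytochrome c and DEVD-Rh110 substrate | Times: 30 min plus 50 min, RT | Detection: Rhodamine 110 fluorescence at Ex 480/Em 540 nm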
GSTO1 counter: inhibitors of recombinant GSTO1, primary screen, counter-screen for RBBP9 inhibitor project, biochemical, fluorescence polarization. inhibition, % at 5.96 µM. activity-based probe fluorescence polarization. Glutathione S-transferase omega-1 (Homo sapiens), P78417. AID 1974, 2009. hit rate 1.1% among 300,000;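 active = inhibition above the campaign mean inhibition plus 3 SD, cut at about 35% in these data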
Apaf-1 inh conf2: Apaf-1 inhibitors, single-dose retest, confirmation, biochemical, fluorescence, DEVD-Rh110, 20 µM; hit rate 25% among 1,800; inhibition, % at 20 µM; shares compounds with Apaf-1 inh; reconstituted apoptosome, caspase-3 DEVD-Rh110 fluorescence;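 active = mean inhibition of at least 40% at 20 µM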
Rh110 quench: Rh110 fluorescence interference by putative Apaf-1 inhibitors, confirmation, artefact control for Apaf-1 inhibitor project, biochemical, 20 µM. shares compounds with Apaf-1 inh. quenched caspase reaction. activation (fluorescence interference), % at 20 µM. 1,800 tested, under 10 active;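 active = signal rise of 40% or more at 20 µM, treated as a fluorescence artifact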
Apaf1 inh interf: fluorescence interference of Apaf-1 inhibitor hits, dose response, artefact control for Apaf-1 inhibitor project. shares compounds with Apaf-1 inh. fluorescence interference counterscreen, Apaf-1 assay format. IC50, µM. 460 tested, under 10 active; call rule not given here
Numbers stand for hits; – = inactive; ? = inconclusive; · = no result shown. An excerpt weighted towards active compounds, which were near 1.6% of everything screened.

SMILES	JMJD2C inh	SUMO HTRF inh	PAD4 inh	TDP2 absorb	Apaf-1 inh	GSTO1 counter	Apaf-1 inh conf2	Rh110 quench	others
COc1ccc(S(=O)(=O)N2CCN(c3ccc4nnc(-c5ccc(F)cc5)n4n3)CC2)cc1	–	–	–	–	50.7	–	46.8	–	Apaf1 inh interf=–
CC(C)C[C@@H]1CN=C(N)N1C[C@@H]1CCCN1C[C@H](C)N1C[C@@H](Cc2ccccc2)N(CCc2ccc(Cl)c(Cl)c2)C1=N	–	·	–	·	63.0	·	–	–
O=C(c1ccccc1C(F)(F)F)N1CCC(Oc2cccnc2)CC1	·	·	·	–	·	·	·	·
CCN1CCN(c2cc(N3CCN(C(=O)c4ccco4)CC3)c3c4c(onc24)-c2ccccc2C3=O)CC1	–	–	–	·	41.8	–	–	–
CCCCc1c(C)nn(-c2nnc3c4ccccc4n(CC)c3n2)c1C	–	–	–	–	46.8	–	–	–
CN1CCN(CCCNC(=O)c2ccc(/C=C3\Sc4ccccc4N(Cc4ccc(F)cc4)C3=O)cc2)CC1	–	–	·	–	·	·	·	·
O=C(CN(C(=O)OCC1c2ccccc2-c2ccccc21)[C@@H](Cc1ccccc1)C(=O)O)OCc1ccc(C(=O)NCc2ccccc2)cc1	·	·	·	–	·	·	·	·
Cc1cc(N2CCN(c3ccc([N+](=O)[O-])c4cccnc34)CC2)c2ccccc2n1	–	–	–	·	60	–	47	–	Apaf1 inh interf=–
CN(C)CCCN(C(=O)c1ccc(S(=O)(=O)N2CCCC2)cc1)c1nc2ccc(Br)cc2s1	–	–	–	–	53	–	–	–
CC(C)C[C@@H]1CN=C(N)N1C[C@@H]1CCCN1C[C@@H](C(C)C)N1C[C@@H](Cc2ccccc2)N(CCc2ccc(Cl)c(Cl)c2)C1=N	·	·	–	–	63.4	·	–	–
CCOC(=O)C1CCCCN1C(=O)[C@@H]1CC=C[C@@H]2CCN(c3ccccc3)C(=O)[C@@H]21 (stereo partly drawn)	·	·	·	–	·	·	·	·
O=C(c1ccc(Cn2c(=O)[nH]c3ccccc3c2=O)cc1)N1CCN(c2ccc(Cl)cc2)CC1	–	–	–	–	41	–	–	–
NC1=NC[C@@H](Cc2ccc(O)cc2)N1CCCCC1CCCCC1	–	–	–	–	50.9	–	–	–
NC1(C#Cc2ccc3oc(=O)c(-n4cc(-c5ccsc5)nn4)cc3c2)CCCCC1	–	·	–	–	48	·	–	–
COC(=O)[C@]1(C#N)CC(=O)N(Cc2ccc(Cl)cc2)[C@@H]1c1ccccc1	·	·	·	–	·	·	·	·
O=C1C(=C(O)c2ccccc2)C(=O)c2ccccc21	–	–	–	–	41	–	–	–
COC(=O)C1=C(C)N(Cc2ccccc2)C(=NCc2ccc3c(c2)OCO3)N[C@H]1c1ccccc1	–	·	–	–	45	·	–	–
C/C=C(\C)C(=O)NCCN1C2=NC[C@@H](Cc3ccccc3)N2C[C@@H]1Cc1ccc(OC)cc1	–	·	–	–	40.1	–	–	–
c1ccc(CCSc2nnc(-c3cccnc3)n2Cc2ccccc2)cc1	·	·	·	–	·	·	·	·
COc1ccc(Cn2ccc3ccc(-c4ccc5ccn(Cc6cccc(F)c6)c5c4)cc32)cc1	·	·	·	–	·	·	·	·
COC(=O)/C(=C/Nc1ccccc1)[N+](=O)[O-]	–	–	–	–	–	–	·	·
O=C(C1CCCN(S(=O)(=O)c2cnc[nH]2)C1)N1CCN(Cc2ccccc2)CC1 (stereo not drawn)	–	–	–	·	40	–	–	43
OCCN1CCN(CC/C=C2/c3ccccc3Sc3ccc(C(F)(F)F)cc32)CC1	–	·	–	–	58	–	–	–
Cc1nn(Cc2c(F)c(F)c(F)c(F)c2F)c(C)c1NC(=O)c1ccc(COc2ccc(Cl)cc2Cl)o1	–	–	–	–	46	–	–	–
O=C1C2CCCCN2C(=O)N1CCCN1CCN(c2ccc(F)cc2)CC1 (stereo not drawn)	–	–	–	·	–	–	·	·
SMILES	JMJD2C inh	SUMO HTRF inh	PAD4 inh	TDP2 absorb	Apaf-1 inh	GSTO1 counter	Apaf-1 inh conf2	Rh110 quench	others
COc1cccc(-c2cn3nc4c(nc3n2)CCCC4)c1	–	–	–	·	53.4	–	–	–
Cc1ccc(CNC(=O)O[C@H]2CC[C@@]34CCCN3C(=O)CCC[C@H]4[C@H]2C)cc1	·	·	·	–	·	·	·	·
CC(C)C(=O)OCCCN1CCC2(CCC(c3ccccc3)CC2)C1=O (stereo not drawn)	·	·	·	–	·	·	·	·
CC(=O)c1ccc(N2CCN(S(=O)(=O)c3ccc4c5c3CC(=O)N5CC(C)S4)CC2)cc1 (stereo not drawn)	–	–	–	·	56	–	42	–	Apaf1 inh interf=–
CN(c1ccc(OCC(=O)N2CCN(c3ccc(F)cc3)CC2)cc1)S(=O)(=O)c1cccs1	–	–	–	–	–	–	·	·
CC(C)C[C@@H]1CN=C(N)N1C[C@@H]1CCCN1C[C@H](C)N1C[C@@H](Cc2ccccc2)N(CCCC2CCCC2)C1=N	·	·	–	–	54.6	·	–	–
Cc1ccc(S(=O)(=O)Nc2ccccc2C(=O)Nc2nc(-c3ccc(F)cc3)cs2)cc1	–	–	–	–	–	–	·	·
COc1ccc(NC(=O)CC2Nc3cccc4cccc(c34)NC2=O)cc1 (stereo not drawn)	–	?	–	–	94.2	–	–	–
C=CCN1[C@H](CO)[C@H](c2ccc(Br)cc2)[C@@H]1C#N	·	·	·	–	·	·	·	·
CCCSc1nc2c(cnn2-c2ccccc2)c(=O)n1N	–	–	–	–	–	–	·	·
CC(=O)OCCNc1cc(N2CCN(C)CC2)c2noc3c2c1C(=O)c1ccccc1-3	·	–	·	–	·	·	·	·
COc1ccc(NC(=O)c2ccc(S(=O)(=O)C(F)F)cc2)c(OC)c1	–	–	–	–	–	–	·	·
Nc1ccc2nc(-c3ccccc3)c(-c3ccccc3)nc2c1	–	–	–	–	65	–	–	–
CCn1c(CSc2nnc(C)n2-c2ccccc2)nc2cc(S(=O)(=O)N(C)C)ccc21	–	–	–	–	–	–	·	·
COc1ccc(NC(=O)CSc2nc3c(c(-c4cccs4)c2C#N)CN(C)CC3)cc1OC	–	–	–	–	67	–	–	–
O=C(CCl)N(c1ccccc1)c1ccccc1	–	–	·	–	·	·	·	·
